A short description of data set [1]: Percent inhibition of human liver microsome cytochrome P-450 mediated hexobarbital 3'-hydroxylase activity in the presence of NADPH. To be noted: microsomes. In a few lines:
(§1)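 Human liver microsomes (sample HL 95) preincubated with test compound (50 μM) plus NADPH-generating system for 20 min at 37 °C. […] Activity measured afterwards; values corrected for inhibition by methanol solvent alone.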

A short description of data set [2]: Percent inhibition of human liver microsome cytochrome P-450 mediated phenacetin O-deethylase activity in the presence of NADPH. Particulars: microsomes. In a few lines:
as §1

In data set [3] the target is T1, Cytochrome P450 3A4 (Homo sapiens, UniProt P08684). As to the kind of experiment: Percent inhibition of human liver microsome cytochrome P-450 mediated nifedipine oxidase activity without NADPH. Particulars: microsomes. An outline of the steps: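 Microsomes (HL 95, 500 pmol P-450 in 0.5 mL 50 mM potassium phosphate, pH 7.85) preincubated 20 min at 37 °C with compound (50 μM) without NADPH-generating system. […] Values corrected for methanol solvent.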
T1 sequence (P08684 whole entry): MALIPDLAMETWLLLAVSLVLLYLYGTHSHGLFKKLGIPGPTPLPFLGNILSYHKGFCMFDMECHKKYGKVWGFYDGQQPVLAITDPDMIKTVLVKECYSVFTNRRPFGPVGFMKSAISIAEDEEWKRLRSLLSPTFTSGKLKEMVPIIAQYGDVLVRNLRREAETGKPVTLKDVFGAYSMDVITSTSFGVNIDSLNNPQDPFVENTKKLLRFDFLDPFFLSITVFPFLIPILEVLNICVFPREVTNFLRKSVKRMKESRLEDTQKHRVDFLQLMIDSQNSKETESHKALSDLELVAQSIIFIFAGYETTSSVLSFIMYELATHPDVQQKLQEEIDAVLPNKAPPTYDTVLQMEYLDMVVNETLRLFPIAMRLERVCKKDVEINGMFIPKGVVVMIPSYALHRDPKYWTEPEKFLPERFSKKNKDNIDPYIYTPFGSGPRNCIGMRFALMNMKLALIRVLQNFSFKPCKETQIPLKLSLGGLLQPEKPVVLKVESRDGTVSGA
(Liver microsomes are vesicles of endoplasmic reticulum, rich in cytochrome P450 enzymes.)

The target of data set [4] is T1, Cytochrome P450 3A4. The data set is described as follows: Percent inhibition of human liver microsome cytochrome P-450 mediated nifedipine oxidase activity in the presence of NADPH. Particulars: microsomes. An outline of the steps:
as §1

Data set [5] deals with T1, Cytochrome P450 3A4. The data set is described as follows: Rate of Oxidation in human liver microsomes is measured as mean (nmol product) formed / min per nmol cytochrome P-450.
Data set [6] addresses T1, Cytochrome P450 3A4. As to the kind of experiment: Rate of Oxidation in human liver microsomes as mean (nmol product) formed/min/nmol cytochrome P-450; e denotes Product not separated with HPCL system. It counts as ADME, Microsome. In a few lines: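 NADPH-fortified human liver microsomes (HL 94, HL 95, HL 96; usually 50 pmol P-450), substrate 0.2 mM, 100 mM potassium phosphate pH 7.85, 37 °C, 10 min, amber vials. Stopped with Na2CO3/NaCl pH 10.5 and extracted into CH2Cl2. Pyridine product quantified by isocratic reversed-phase HPLC (UV 254 and/or 280 nm) against external standards by peak height. Value is the mean with range over the three samples.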

A short description of data set [7]: Percent inhibition of human liver microsome cytochrome P-450 mediated phenacetin O-deethylase activity without NADPH; Phenacetin O-deethylase activity inhibited by 40%. To be noted: microsomes.

As usually defined, the Inhibition is the percentage by which the read-out fell short of the control.

`COC(=O)C1=C(C)N=C(C)/C(=C(/O)OC)C1C1CC=CCC1` (stereo unspecified): the Inhibition in data set [1] is 82%; in data set [2], 59%; at Cytochrome P450 3A4 [3], 27%; on Cytochrome P450 3A4 [4] it was 86%. Moreover, the Rate of oxidation on Cytochrome P450 3A4 [5] stood at 0.12.

`COC(=O)C1=C(C)N=C(C)/C(=C(/O)OC)C1c1cccc(Cl)c1` (stereo unspecified) returned a Rate of oxidation on Cytochrome P450 3A4 [5] of 0.5.

Regarding `CCOC(=O)C1=C(C)NC(C)=C(C(=O)OCC)C1c1ccccc1`, the Rate of oxidation at Cytochrome P450 3A4 [5] is on record as 0.51.

On to `CCOC(=O)C1=C(C)NC(C)=C(C(=O)OC)C1c1cccc([N+](=O)[O-])c1` (stereo unspecified) [NITRENDIPINE], for which, at Cytochrome P450 3A4 [5], the Rate of oxidation is 0.52.

With `COC(=O)C1=C(C)N=C(C)/C(=C(/O)OC)C1c1ccc(C(F)(F)F)cc1` (stereo unspecified), the Rate of oxidation on Cytochrome P450 3A4 [5] amounted to 0.45.

On to `CCCCCO/C(O)=C1\C(C)=NC(C)=C(C(=O)OCCOCCC)C1c1cccc([N+](=O)[O-])c1` (stereo unspecified), for which the Rate of oxidation at Cytochrome P450 3A4 [5] was determined as 0.67.

Turning to `COC(=O)C1=C(C)N=C(C)/C(=C(\O)OC)C1c1ccc(C)cc1` (stereo unspecified), the Rate of oxidation at Cytochrome P450 3A4 [5] stood at 0.51.

At Cytochrome P450 3A4 [5], `COC(=O)C1=C(C)N=C(C)/C(=C(/O)OC)C1c1ccc(Cl)c([N+](=O)[O-])c1` (stereo unspecified) showed a Rate of oxidation of 0.61.

`COC(=O)C1=C(C)N=C(C)/C(=C(/O)OC)C1c1c(F)cccc1Cl` (stereo unspecified) yielded a Rate of oxidation on Cytochrome P450 3A4 [5] of 0.76.

With `COC(=O)C1=C(C)N=C(C)/C(=C(/O)OC)C1C(C)C` (stereo unspecified), the Inhibition in data set [1] is given as 73%; in data set [2] it was 55%; on Cytochrome P450 3A4 [3], 32%; at Cytochrome P450 3A4 [4], 89%. In addition, at Cytochrome P450 3A4 [6], the Rate of oxidation entry is “Not separated”.

On Cytochrome P450 3A4 [5], `COC(=O)C1=C(C)N=C(C)/C(=C(\O)OC)C1c1cccc(C#N)c1` (stereo unspecified) had a Rate of oxidation of 0.41.

Turning to `CCOC(=O)C1=C(C)N=C(C)/C(=C(/O)OCC)C1CC` (stereo unspecified), the Inhibition in data set [1] is 82%; in data set [7], 40%; at Cytochrome P450 3A4 [3], 45%; on Cytochrome P450 3A4 [4], 89%. The same compound came in with a Rate of oxidation on Cytochrome P450 3A4 [5] of 0.12.

Regarding `COC(=O)C1=C(C)N=C(C)/C(=C(/O)OC)C1Cc1ccccc1` (stereo unspecified), the Inhibition in data set [1] is listed as 80%; in data set [2] it was 50%; at Cytochrome P450 3A4 [3], 25%; at Cytochrome P450 3A4 [4], 86%. Further, the Rate of oxidation at Cytochrome P450 3A4 [5] came out at 0.25.

Compound `COC(=O)C1=C(C)N=C(C)/C(=C(/O)OC)C1c1c(F)c(F)cc(F)c1F` (stereo unspecified) returned a Rate of oxidation on Cytochrome P450 3A4 [5] of 0.98.

For the compound `COC(=O)C1=C(C)NC(C)=C(C(=O)OC)C1c1ccccc1`, the Rate of oxidation at Cytochrome P450 3A4 [5] came to 0.53.

(Values after ChEMBL document CHEMBL1123360, “Oxidation of 4-aryl- and 4-alkyl-substituted 2,6-dimethyl-3,5-bis(alkoxycarbonyl)-1,4-dihydropyridines by human liver microsomes and immunochemical evidence for the involvement of a form of cytochrome P-450” (J Med Chem, 1986).)
